In ChEMBL document CHEMBL4196108, “5-Aroylindoles Act as Selective Histone Deacetylase 6 Inhibitors Ameliorating Alzheimer's Disease Phenotypes” (J Med Chem, 2018):
The source made the active and inactive calls. The rule behind the calls is not given here.

Legend:
[1] = biological target: T1, Protein deacetylase HDAC6 (Homo sapiens) (UniProt Q9UBN7); test: Inhibition of HDAC6 binding to HSP90 in human SH-SY5Y cells transfected with pCAX FLAG APP and pRK5-EGFP-Tau P301L plasmids at 1 uM after 24 hrs by coimmunoprecipitation analysis; format: cell-based
T1 sequence (whole entry): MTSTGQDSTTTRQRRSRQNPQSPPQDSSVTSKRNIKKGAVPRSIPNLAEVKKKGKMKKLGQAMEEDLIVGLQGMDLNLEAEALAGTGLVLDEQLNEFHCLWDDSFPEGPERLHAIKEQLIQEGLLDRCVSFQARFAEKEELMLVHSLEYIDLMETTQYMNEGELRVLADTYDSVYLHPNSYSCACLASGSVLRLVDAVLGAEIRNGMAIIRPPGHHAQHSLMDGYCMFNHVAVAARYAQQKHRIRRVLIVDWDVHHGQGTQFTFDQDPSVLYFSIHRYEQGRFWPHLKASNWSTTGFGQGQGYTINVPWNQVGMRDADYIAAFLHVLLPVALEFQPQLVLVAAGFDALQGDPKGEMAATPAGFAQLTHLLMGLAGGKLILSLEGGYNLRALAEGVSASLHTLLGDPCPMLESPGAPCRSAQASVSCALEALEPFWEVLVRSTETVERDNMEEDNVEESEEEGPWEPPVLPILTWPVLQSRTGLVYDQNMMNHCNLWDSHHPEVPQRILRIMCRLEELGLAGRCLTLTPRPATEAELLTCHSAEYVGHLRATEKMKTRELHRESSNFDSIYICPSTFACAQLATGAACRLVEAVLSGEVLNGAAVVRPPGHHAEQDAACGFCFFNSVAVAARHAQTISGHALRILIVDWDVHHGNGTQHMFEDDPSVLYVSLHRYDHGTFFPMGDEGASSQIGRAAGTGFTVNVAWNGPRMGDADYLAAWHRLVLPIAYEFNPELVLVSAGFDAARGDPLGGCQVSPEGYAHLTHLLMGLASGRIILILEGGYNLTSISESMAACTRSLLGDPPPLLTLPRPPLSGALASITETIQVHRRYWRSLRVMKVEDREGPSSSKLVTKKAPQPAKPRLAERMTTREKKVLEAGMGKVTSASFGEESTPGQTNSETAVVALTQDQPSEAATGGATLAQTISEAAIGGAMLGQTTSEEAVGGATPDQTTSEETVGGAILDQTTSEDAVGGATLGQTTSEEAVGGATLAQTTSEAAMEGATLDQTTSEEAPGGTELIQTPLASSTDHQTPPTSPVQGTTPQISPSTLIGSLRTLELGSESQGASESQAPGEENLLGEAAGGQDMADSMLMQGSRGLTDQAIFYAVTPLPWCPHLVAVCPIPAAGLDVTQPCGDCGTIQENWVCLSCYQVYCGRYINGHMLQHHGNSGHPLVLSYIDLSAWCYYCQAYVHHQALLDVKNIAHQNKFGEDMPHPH
Method in brief: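 SH-SY5Y and Neuro-2a cells cotransfected 24 h with APP695/Tau P301L plasmids, treated 24 h at 1 µM (ACY-1215 reference). 30 µg lysate immunoprecipitated overnight at 4 °C with anti-HDAC6 or anti-acetyl-lysine antibodies plus protein A/G beads, run on 8% SDS-PAGE, probed for Hsp90; Hsp70 by immunoblot. Three independent experiments.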

[2] = Plasma concentration in Sprague-Dawley rat at 50 mg/kg, po after 3 hrs by HPLC-MS/MS analysis; format: ADME, organism-based
[3] = biological target: T2, Protein deacetylase HDAC6 (Mus musculus) (UniProt Q9Z2V5); test: Inhibition of HDAC6 in mouse Neuro-2a cells transfected with pCAX FLAG APP and pRK5-EGFP-Tau P301L plasmids assessed as inhibition of Tau P301L mutant phosphorylation at Ser404 residue at 1 uM after 24 hrs by Western blot analysis; format: cell-based
T2 sequence (whole entry): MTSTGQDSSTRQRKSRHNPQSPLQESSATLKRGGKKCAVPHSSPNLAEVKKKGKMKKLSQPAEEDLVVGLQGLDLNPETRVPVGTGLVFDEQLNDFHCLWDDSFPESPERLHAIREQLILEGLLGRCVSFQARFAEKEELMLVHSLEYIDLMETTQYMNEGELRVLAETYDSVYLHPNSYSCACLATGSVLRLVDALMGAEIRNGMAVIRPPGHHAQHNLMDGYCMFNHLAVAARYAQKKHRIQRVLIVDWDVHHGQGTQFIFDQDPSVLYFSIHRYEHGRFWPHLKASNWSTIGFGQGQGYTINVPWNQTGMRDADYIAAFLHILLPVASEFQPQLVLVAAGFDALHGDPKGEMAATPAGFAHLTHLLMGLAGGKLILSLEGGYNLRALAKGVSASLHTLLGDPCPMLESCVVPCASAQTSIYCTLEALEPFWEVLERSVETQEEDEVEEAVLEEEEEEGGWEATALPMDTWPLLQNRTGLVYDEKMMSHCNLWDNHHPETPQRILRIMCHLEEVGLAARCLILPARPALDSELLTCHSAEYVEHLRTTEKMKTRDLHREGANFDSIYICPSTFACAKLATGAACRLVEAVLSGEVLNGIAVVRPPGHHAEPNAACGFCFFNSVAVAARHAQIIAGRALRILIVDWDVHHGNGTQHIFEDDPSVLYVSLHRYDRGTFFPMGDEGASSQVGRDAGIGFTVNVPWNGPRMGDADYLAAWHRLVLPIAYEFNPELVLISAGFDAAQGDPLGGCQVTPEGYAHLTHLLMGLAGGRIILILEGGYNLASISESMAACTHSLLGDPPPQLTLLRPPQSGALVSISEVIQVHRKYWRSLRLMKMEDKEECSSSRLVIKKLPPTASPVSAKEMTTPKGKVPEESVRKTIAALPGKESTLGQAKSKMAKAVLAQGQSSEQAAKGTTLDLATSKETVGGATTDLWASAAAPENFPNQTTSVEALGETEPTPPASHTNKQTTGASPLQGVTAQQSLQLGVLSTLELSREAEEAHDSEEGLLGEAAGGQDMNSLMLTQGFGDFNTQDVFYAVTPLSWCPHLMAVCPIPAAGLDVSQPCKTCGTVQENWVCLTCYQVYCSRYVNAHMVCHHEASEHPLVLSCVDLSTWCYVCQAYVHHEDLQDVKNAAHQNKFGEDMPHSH
Method in brief: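 SH-SY5Y or Neuro-2a cells cotransfected 24 h with pCAX APP695 and pRK5-EGFP-Tau P301L, then treated 24 h at 1 µM. 20 µg lysate protein immunoblotted for APP and phospho-tau Ser396/Ser404. Mean ± STD of three independent experiments; Student's t-test.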

[4] = biological target: T1, Protein deacetylase HDAC6 (Homo sapiens); test: Inhibition of HDAC6 in human SH-SY5Y cells transfected with pCAX FLAG APP and pRK5-EGFP-Tau P301L plasmids assessed as inhibition of amyloid beta (1 to 40)-induced Tau P301L mutant phosphorylation at 1 uM after 24 hrs by Western blot analysis

Q: Which results are given for `COc1ccc(C(=O)c2ccc3c(ccn3Cc3ccc(C(=O)NO)cc3)c2)cc1`?
A: inhibition [1]: Active; concentration at 3 h [2]: 7.3 ng/mL; inhibition [3]: Active; inhibition [4]: Active
